The results in this text go back to ChEMBL document CHEMBL1250442, “Inhibiting gene expression at transcription start sites in chromosomal DNA with antigene RNAs” (Nat Chem Biol, 2005).

Structures are written as SMILES. Calls of active or inactive are those of the source. The rule behind the calls is not given here. Bounds are passed on as bounds.

The test system of data set [1] is T47D. Briefly: Inhibition of PR-A gene expression in human T47D cells at 25 nM by syber green assay in presence of 10 nM estradiol. Type of data set: functional, cell-based.
Data set [2] deals with T47D. Nature of the data set: Inhibition of PR-B gene expression in human T47D cells at 25 nM by syber green assay in presence of 10 nM estradiol. In kind it is functional, cell-based.
For data set [3], the system named is T47D. Briefly: Inhibition of PR-A mRNA gene expression in human T47D cells at 100 nM by syber green assay. In kind it is functional. The procedure, abridged: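 T47D cells plated at 80,000/well without antibiotics two days before Oligofectamine transfection with agRNA duplex (25 or 100 nM final); medium changed at 24 h, harvest day 5 unless stated otherwise. TRIzol total RNA; PR mRNA by real-time PCR with SYBR Green: 50 °C 2 min, 95 °C 10 min, 40 cycles 95 °C 15 s/60 °C 1 min.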

Data set [4] concerns T47D. Nature of the data set: Inhibition of PR-B mRNA gene expression in human T47D cells at 100 nM by syber green assay. Type of data set: functional. In short, it runs like this:
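T47D cells in RPMI-1640 with 10% FBS, NEAA, insulin, 37 °C, 5% CO2. Plated two days before transfection without antibiotics. Oligofectamine-mediated duplex RNA transfection at 100 nM final, medium changed at 24 h, harvest five days post-transfection. Total RNA extracted with TRIzol. hPR mRNA quantified by SYBR Green qPCR: 50 °C 2 min, 95 °C 10 min, then 40 cycles of 95 °C 15 s / 60 °C 1 min.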

Data set [5] concerns T47D. Nature of the data set: Inhibition of major vault protein expression in human T47D cells at 100 nM by syber green assay. Type of data set: functional, cell-based.
Data set [6] has as its system T47D. Briefly: Cytotoxicity against human T47D cells assessed as effect on cellular morphology. Type of data set: cell-based.
Data set [7] concerns T47D. Nature of the data set: Inhibition of cyclooxygenase-2 expression in human T47D cells at 25 nM by syber green assay. In kind it is functional, cell-based.

On to `Cc1cn(CC(=O)N(CCNC(=O)CN(CCNC(=O)CN(CCNC(=O)CN(CCNC(=O)CN(CCNC(=O)CN(CCNC(=O)CN(CCNC(=O)CN(CCNC(=O)CN(CCNC(=O)CN(CCNC(=O)CN(CCNC(=O)CN(CCNC(=O)CN(CCNC(=O)CN(CCNC(=O)CN(CCNC(=O)CN(CCNC(=O)CN(CCNC(=O)CN(CCNC(=O)CN(CCNC(=O)CN(CCNC(=O)CN)C(=O)Cn2cnc3c(=O)[nH]c(N)nc32)C(=O)Cn2cnc3c(=O)[nH]c(N)nc32)C(=O)Cn2cnc3c(=O)[nH]c(N)nc32)C(=O)Cn2ccc(=O)[nH]c2=O)C(=O)Cn2cnc3c(=O)[nH]c(N)nc32)C(=O)Cn2cnc3c(N)ncnc32)C(=O)Cn2cnc3c(=O)[nH]c(N)nc32)C(=O)Cn2cnc3c(N)ncnc32)C(=O)Cn2cnc3c(=O)[nH]c(N)nc32)C(=O)Cn2ccc(=O)[nH]c2=O)C(=O)Cn2ccc(=O)[nH]c2=O)C(=O)Cn2ccc(N)nc2=O)C(=O)Cn2ccc(N)nc2=O)C(=O)Cn2ccc(N)nc2=O)C(=O)Cn2ccc(N)nc2=O)C(=O)Cn2cnc3c(N)ncnc32)C(=O)Cn2ccc(=O)[nH]c2=O)C(=O)Cn2ccc(N)nc2=O)C(=O)Cn2ccc(=O)[nH]c2=O)CC(=O)NCCN(CC(=O)NCC(=O)O)C(=O)Cn2cc(C)c(=O)[nH]c2=O)c(=O)[nH]c1=O`, for which the inhibition result with T47D [1], with T47D [2] and in the data set with T47D [5] was “Active” in each case. The inhibition at 0.1 µM with T47D [3] and in the data set with T47D [4] was 91% each time.

As to `Cc1cn([C@H]2C[C@H](OP(=O)(O)OC[C@H]3O[C@@H](n4cc(C)c(=O)[nH]c4=O)C[C@@H]3O)[C@@H](COP(=O)(O)O[C@H]3[C@@H](O)[C@H](n4ccc(N)nc4=O)O[C@@H]3COP(=O)(O)O[C@H]3[C@@H](O)[C@H](n4ccc(N)nc4=O)O[C@@H]3COP(=O)(O)O[C@H]3[C@@H](O)[C@H](n4cnc5c(N)ncnc54)O[C@@H]3COP(=O)(O)O[C@H]3[C@@H](O)[C@H](n4ccc(N)nc4=O)O[C@@H]3COP(=O)(O)O[C@H]3[C@@H](O)[C@H](n4cnc5c(N)ncnc54)O[C@@H]3COP(=O)(O)O[C@H]3[C@@H](O)[C@H](n4ccc(N)nc4=O)O[C@@H]3COP(=O)(O)O[C@H]3[C@@H](O)[C@H](n4ccc(N)nc4=O)O[C@@H]3COP(=O)(O)O[C@H]3[C@@H](O)[C@H](n4ccc(=O)[nH]c4=O)O[C@@H]3COP(=O)(O)O[C@H]3[C@@H](O)[C@H](n4cnc5c(=O)[nH]c(N)nc54)O[C@@H]3COP(=O)(O)O[C@H]3[C@@H](O)[C@H](n4cnc5c(N)ncnc54)O[C@@H]3COP(=O)(O)O[C@H]3[C@@H](O)[C@H](n4ccc(N)nc4=O)O[C@@H]3COP(=O)(O)O[C@H]3[C@@H](O)[C@H](n4ccc(N)nc4=O)O[C@@H]3COP(=O)(O)O[C@H]3[C@@H](O)[C@H](n4cnc5c(=O)[nH]c(N)nc54)O[C@@H]3COP(=O)(O)O[C@H]3[C@@H](O)[C@H](n4ccc(N)nc4=O)O[C@@H]3COP(=O)(O)O[C@H]3[C@@H](O)[C@H](n4ccc(=O)[nH]c4=O)O[C@@H]3COP(=O)(O)O[C@H]3[C@@H](O)[C@H](n4ccc(N)nc4=O)O[C@@H]3COP(=O)(O)O[C@H]3[C@@H](O)[C@H](n4ccc(=O)[nH]c4=O)O[C@@H]3COP(=O)(O)O[C@H]3[C@@H](O)[C@H](n4ccc(N)nc4=O)O[C@@H]3COP(=O)(O)O[C@H]3[C@@H](O)[C@H](n4ccc(=O)[nH]c4=O)O[C@@H]3CO)O2)c(=O)[nH]c1=O`, the inhibition at 0.1 µM in the data set with T47D [3] and in the data set with T47D [4] was below 20% in each case. Besides, the Activity result in the data set with T47D [6] is reported as “Non-toxic”.

Take `Cc1cn(CC(=O)N(CCNC(=O)CN(CCNC(=O)CN(CCNC(=O)CN(CCNC(=O)CN(CCNC(=O)CN(CCNC(=O)CN(CCNC(=O)CN(CCNC(=O)CN(CCNC(=O)CN(CCNC(=O)CN(CCNC(=O)CN(CCNC(=O)CN(CCNC(=O)CN(CCNC(=O)CN(CCNC(=O)CN(CCNC(=O)CN(CCNC(=O)CN(CCNC(=O)CN(CCNC(=O)CN(CCNC(=O)CN)C(=O)Cn2cnc3c(N)ncnc32)C(=O)Cn2cnc3c(=O)[nH]c(N)nc32)C(=O)Cn2cnc3c(=O)[nH]c(N)nc32)C(=O)Cn2ccc(N)nc2=O)C(=O)Cn2cnc3c(N)ncnc32)C(=O)Cn2cnc3c(=O)[nH]c(N)nc32)C(=O)Cn2cnc3c(=O)[nH]c(N)nc32)C(=O)Cn2cnc3c(=O)[nH]c(N)nc32)C(=O)Cn2ccc(=O)[nH]c2=O)C(=O)Cn2cnc3c(=O)[nH]c(N)nc32)C(=O)Cn2cnc3c(N)ncnc32)C(=O)Cn2cnc3c(=O)[nH]c(N)nc32)C(=O)Cn2cnc3c(N)ncnc32)C(=O)Cn2cnc3c(=O)[nH]c(N)nc32)C(=O)Cn2ccc(=O)[nH]c2=O)C(=O)Cn2ccc(=O)[nH]c2=O)C(=O)Cn2ccc(N)nc2=O)C(=O)Cn2ccc(N)nc2=O)C(=O)Cn2ccc(N)nc2=O)CC(=O)NCCN(CC(=O)NCC(=O)O)C(=O)Cn2cc(C)c(=O)[nH]c2=O)c(=O)[nH]c1=O`: the inhibition result in the data set on T47D [1], in the data set with T47D [2] and in the data set with T47D [5] was “Active” each time. Besides, the inhibition at 0.1 µM with T47D [3] and in the data set on T47D [4] was 81% throughout.

In the case of `Cc1cn(CC(=O)N(CCNC(=O)CN(CCNC(=O)CN(CCNC(=O)CN(CCNC(=O)CN(CCNC(=O)CN(CCNC(=O)CN(CCNC(=O)CN(CCNC(=O)CN(CCNC(=O)CN(CCNC(=O)CN(CCNC(=O)CN(CCNC(=O)CN(CCNC(=O)CN(CCNC(=O)CN(CCNC(=O)CN(CCNC(=O)CN(CCNC(=O)CN(CCNC(=O)CN(CCNC(=O)CN(CCNC(=O)CN)C(=O)Cn2ccc(=O)[nH]c2=O)C(=O)Cn2ccc(N)nc2=O)C(=O)Cn2cnc3c(=O)[nH]c(N)nc32)C(=O)Cn2cnc3c(=O)[nH]c(N)nc32)C(=O)Cn2ccc(=O)[nH]c2=O)C(=O)Cn2ccc(=O)[nH]c2=O)C(=O)Cn2cnc3c(N)ncnc32)C(=O)Cn2cnc3c(=O)[nH]c(N)nc32)C(=O)Cn2ccc(N)nc2=O)C(=O)Cn2cnc3c(=O)[nH]c(N)nc32)C(=O)Cn2cnc3c(N)ncnc32)C(=O)Cn2ccc(N)nc2=O)C(=O)Cn2ccc(N)nc2=O)C(=O)Cn2cnc3c(N)ncnc32)C(=O)Cn2cnc3c(N)ncnc32)C(=O)Cn2ccc(=O)[nH]c2=O)C(=O)Cn2ccc(=O)[nH]c2=O)C(=O)Cn2cnc3c(N)ncnc32)C(=O)Cn2ccc(=O)[nH]c2=O)CC(=O)NCCN(CC(=O)NCC(=O)O)C(=O)Cn2cc(C)c(=O)[nH]c2=O)c(=O)[nH]c1=O`, the inhibition result in the data set on T47D [1] and with T47D [7] was “Active” each time. For the same compound, the inhibition at 0.1 µM with T47D [3] and with T47D [4] was 71% each time.

The inhibition is the change of the read-out against control, counted positive when it falls.
